Experimental findings from publication PMC7781011 (Journal of Inflammation Research, 2020) are described below.

One data set deals with T1, mouse COX-2 (Mus musculus, UniProt Q05769).
T1 sequence (Q05769 18-604): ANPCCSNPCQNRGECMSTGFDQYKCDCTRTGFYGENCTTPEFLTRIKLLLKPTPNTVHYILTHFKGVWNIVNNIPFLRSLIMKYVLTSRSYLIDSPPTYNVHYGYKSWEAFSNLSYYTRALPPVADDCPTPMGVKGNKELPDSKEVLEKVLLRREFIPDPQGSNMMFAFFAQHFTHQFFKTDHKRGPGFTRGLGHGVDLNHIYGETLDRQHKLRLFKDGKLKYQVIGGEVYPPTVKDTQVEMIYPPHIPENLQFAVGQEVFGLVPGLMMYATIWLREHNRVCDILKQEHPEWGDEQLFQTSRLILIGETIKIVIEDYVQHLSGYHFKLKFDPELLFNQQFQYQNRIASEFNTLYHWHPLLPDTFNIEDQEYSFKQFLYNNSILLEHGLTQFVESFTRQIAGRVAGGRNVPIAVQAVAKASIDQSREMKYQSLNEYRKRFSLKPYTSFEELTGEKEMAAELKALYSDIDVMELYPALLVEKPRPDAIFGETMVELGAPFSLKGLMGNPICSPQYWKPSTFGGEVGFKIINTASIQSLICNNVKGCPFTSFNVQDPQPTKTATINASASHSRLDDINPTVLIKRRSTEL
Briefly: Cell-free fluorometric COX-2 assay. The format is biochemical.

Another data set addresses T2, rat COX-2 (Rattus norvegicus, UniProt P35355).
T2 sequence (P35355 18-604): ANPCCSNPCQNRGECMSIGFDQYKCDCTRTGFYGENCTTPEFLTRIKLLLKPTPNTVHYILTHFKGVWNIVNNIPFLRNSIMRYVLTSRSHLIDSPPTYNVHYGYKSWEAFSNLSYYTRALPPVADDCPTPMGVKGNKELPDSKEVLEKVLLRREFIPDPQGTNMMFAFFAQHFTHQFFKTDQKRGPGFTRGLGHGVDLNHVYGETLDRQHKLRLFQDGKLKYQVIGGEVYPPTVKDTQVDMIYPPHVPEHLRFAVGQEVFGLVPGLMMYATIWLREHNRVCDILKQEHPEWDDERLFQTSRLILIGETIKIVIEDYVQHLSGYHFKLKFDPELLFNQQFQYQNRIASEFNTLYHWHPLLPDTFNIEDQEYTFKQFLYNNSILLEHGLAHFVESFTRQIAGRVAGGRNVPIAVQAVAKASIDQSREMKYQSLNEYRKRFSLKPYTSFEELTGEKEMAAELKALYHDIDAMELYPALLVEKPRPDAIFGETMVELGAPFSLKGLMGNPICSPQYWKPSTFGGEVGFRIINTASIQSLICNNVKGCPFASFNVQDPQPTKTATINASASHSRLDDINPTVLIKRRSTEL
The data set is described as follows: Cell-free fluorometric COX-2 assay. The format is biochemical.

A further data set has as its target T3, human COX-2 (Homo sapiens, UniProt P35354).
T3 sequence (P35354 18-604): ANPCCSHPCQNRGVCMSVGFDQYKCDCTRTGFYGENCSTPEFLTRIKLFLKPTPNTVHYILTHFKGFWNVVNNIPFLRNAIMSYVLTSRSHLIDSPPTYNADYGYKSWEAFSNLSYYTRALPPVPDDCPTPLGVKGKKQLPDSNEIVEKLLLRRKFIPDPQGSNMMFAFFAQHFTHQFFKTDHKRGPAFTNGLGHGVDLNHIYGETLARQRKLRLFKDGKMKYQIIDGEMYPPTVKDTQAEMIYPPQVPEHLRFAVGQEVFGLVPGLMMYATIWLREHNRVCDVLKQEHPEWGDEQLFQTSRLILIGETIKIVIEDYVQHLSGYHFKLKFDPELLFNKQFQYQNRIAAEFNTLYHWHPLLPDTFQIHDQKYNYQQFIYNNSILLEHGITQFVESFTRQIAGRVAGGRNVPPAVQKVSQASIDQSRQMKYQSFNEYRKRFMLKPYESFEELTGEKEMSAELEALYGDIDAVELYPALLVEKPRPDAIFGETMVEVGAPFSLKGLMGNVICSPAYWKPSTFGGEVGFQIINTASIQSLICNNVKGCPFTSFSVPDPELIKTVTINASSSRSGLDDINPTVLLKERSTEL
Briefly: Binding assay using isothermal titration calorimetry. The method, boiled down:
(§1)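 Serial injections of test compound (up to 1 mM) into enzyme-containing cell at 1 mM protein, both dissolved in PBS and degassed before use. Titration continued until heat signal approached zero at saturation. Isotherm fitted to obtain dissociation constant KD.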
(In general: Isothermal titration calorimetry measures the heat released or taken up as one component is titrated into another.)

For the next data set, the target named is human COX-1 (Homo sapiens, UniProt P23219). Described as above. The method, boiled down: as §1
Chain of human COX-1 (P23219 24-599): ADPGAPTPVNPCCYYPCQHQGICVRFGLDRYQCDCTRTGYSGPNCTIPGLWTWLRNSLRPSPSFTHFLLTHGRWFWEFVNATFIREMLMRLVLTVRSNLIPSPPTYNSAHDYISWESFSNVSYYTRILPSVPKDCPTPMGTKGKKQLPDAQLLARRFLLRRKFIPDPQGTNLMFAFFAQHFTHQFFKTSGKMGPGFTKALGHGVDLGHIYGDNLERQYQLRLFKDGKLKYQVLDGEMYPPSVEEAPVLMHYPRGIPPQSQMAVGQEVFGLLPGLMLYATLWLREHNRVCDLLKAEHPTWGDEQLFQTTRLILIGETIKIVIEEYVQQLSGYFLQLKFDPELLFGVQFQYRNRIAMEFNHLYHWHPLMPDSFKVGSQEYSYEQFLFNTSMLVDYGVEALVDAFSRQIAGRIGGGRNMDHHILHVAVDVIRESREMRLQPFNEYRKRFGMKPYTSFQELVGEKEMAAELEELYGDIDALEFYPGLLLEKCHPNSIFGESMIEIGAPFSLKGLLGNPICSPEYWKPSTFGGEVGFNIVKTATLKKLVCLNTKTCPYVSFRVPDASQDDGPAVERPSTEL
Data set [1] is described as follows: In vitro metabolic stability in activated liver S9 fraction. The format is in vitro ADME. Conditions: rat liver S9 fraction activated with NADPH, UDPGA, GSH, PAPS; 500 µM. The method, boiled down:
(§2)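 Mouse or rat liver S9 fraction isolated and activated with NADPH, UDPGA, GSH and PAPS before compound addition. Samples taken at 0, 15, 30, 45 and 60 min. Compound extracted with acetonitrile and quantified by reversed-phase HPLC with PDA detection. Percent remaining calculated from peak areas at 0 and 60 min.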

Assay in data set [2]: as above
As to conditions: mouse liver S9 fraction activated with NADPH, UDPGA, GSH, PAPS; 500 µM. In kind it is in vitro ADME. The method, boiled down:
as §2

A value given as a limit tells only on which side of the number the result lay.

For orientation: Kd means the free concentration of one partner at which half of the binding sites on the other are occupied at equilibrium, for simple one-to-one binding. Lower therefore signals a tighter complex. Regarding `CC1(C)Cc2c(-c3ccccc3)c(-c3ccc(Cl)cc3)c(CC(=O)NCC(=O)O)n2C1` [LFA-9, 2-[[2-[2-(4-chlorophenyl)-6,6-dimethyl-1-phenyl-5,7-dihydropyrrolizin-3-yl]acetyl]amino]acetic acid], the “inhibition of COX-2 activity” value is given as “did not show inhibition” at mouse COX-2 (cell-free, mouse, up to the tested range of 1 mM) and “did not show inhibition” on rat COX-2 (cell-free, rat, up to the tested range of 1 mM). Moreover, the Kd at human COX-2 and at human COX-1 was above 1000 µM throughout. Further, the “LFA-9 remaining after 60-minutes incubation” value in data set [1] was 98.3%; in data set [2] it was 96.1%.

By IC50 is commonly meant the point on the concentration scale where inhibition reaches its midpoint. With `CC1(C)Cc2c(-c3ccccc3)c(-c3ccc(Cl)cc3)c(CC(=O)O)n2C1` [Licofelone, reference compound], the IC50 at mouse COX-2 came to 2.01 µM; on rat COX-2, 3.26 µM.
